Variants at the floor of the assay were thinned out.
B1: tRNA (parent)
chain: GUUCCGUUGGCGUAAUGGUAACGCGUCUCCCUCCUAAGGAGAAGACUGCGGGUUCGAGUCCCGUACGGAACG

Variants of: B1
Experiment: yeast fitness relative to wild type (ratio to wild type); higher = fitter; tRNA-Arg(CCU), competitive growth, 37 C, YPD
Summary of the method: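 Variants of the tRNA-Arg(CCU) gene, chemically synthesised with a 3% per-site mutation rate at 69 sites, were placed at the native genomic locus in Saccharomyces cerevisiae. The pooled strains were competed in YPD at 37°C for 24 hours in six parallel replicates. Gene amplicons from the start population and from each end population were read by 100-nucleotide paired-end sequencing. Darwinian fitness relative to wild type came from changes in genotype frequencies; genotypes needed ≥ 100 starting reads, and estimates < 0.5 were set to 0.5.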

Variant | yeast fitness
GUUCCGUUGGAGUAAUGGUAACGCGUCUCCGUCCUAAGGAGUAGACUGCGGGUUCGAGUCCAGUAUGGUACG [C11A C31G A42U C62A C66U A69U] | ≤ 0.5
GUUCCGUUGGAGUAAUGGUAACGCGUCUCCCUCCUAAGGAGAAGACUGAGGGUUCGAGUCCAGUACGGAACG [C11A C49A C62A] | ≤ 0.5
GUUCCGUUGGAGUAAUGGUAACGCGUCUCCCUCCUAAGGAGAAGACUGCGGGUUCGAGUCCCGUAUGGAACG [C11A C66U] | 0.569
GUUCCGUUGGAGUAAUGGUAACGCGUCUCCCUACUAAGGAGAAGACUGCGGGUUCGAGUCCCGUACGAAACG [C11A C33A G68A] | 0.557
GUUCCGUUGGAGUAAUGGUAACGUGUCUCCCUCCUAAGGAGAAGACUACGGGUUCGAGUCCCGUACGGAACG [C11A C24U G48A] | ≤ 0.5
GUUCCGUUGGAGUAAUGGUAACGCGUCUCUCUGCUAAGGGGAAGACUGCGGGUUCGAGUCCCGUACGGAACG [C11A C30U C33G A40G] | ≤ 0.5
GUUCCGUUGGAGUAAUGGUAACGCGUCUCCCUCCUAAGGAGAAGAUUGCGGGAUCGAGUCCCCUACGGAACG [C11A C46U U53A G63C] | ≤ 0.5
GUUCCGUUGGAGUAAUGGUAACGCGUCUCCCUCCUAAGGAGAAGACUGAGGGUUCGAGUCCCGUAUGGAACG [C11A C49A C66U] | ≤ 0.5
GUUCCGUUGGAGUAAUGGUAACGCGUCUCCCUCGUAAGGAGAAGACUGCGGGUUCGAGUCCCGUACGGAACG [C11A C34G] | ≤ 0.5
GUUCCGUUGGAGUAAUGGUAACGCGUUUCCAUCCUAAGGAGAAGACUGCGGGUUCGAGUCCCGUACGGAACG [C11A C27U C31A] | ≤ 0.5
GUUCCGUUGGAGUAAUGGUAACGCGUGUCCUUCCUAAGGAGAAGACUGCGGGUUCGAGUCCCGUACGAAACG [C11A C27G C31U G68A] | ≤ 0.5
GUUCCGUUGGAGUAAUGGUAACGCGUCUGCCUCCUAAGGAGAAGACUGCGGGUUCGAGUUCCGUACAGUACG [C11A C29G C60U G67A A69U] | ≤ 0.5
GUUCCGUUGGAGUAAUGGUAACGCGUGUCCCUCCAAAGGAGAUGACUGCGGGUCCGAGUCCCGUACGGAACG [C11A C27G U35A A43U U54C] | 0.556
GUUCCGUUGGAGUAAUGGUAACGCGUCUCCCUCAUAAGGGGAACACUGCGGGUUCGAGUCCCGUACGGAUCG [C11A C34A A40G G44C A70U] | ≤ 0.5
GUUCCGUUGGAGUAAUGGUAACGUGUCUCCCACCCAAGGAGAAGACUGCGGGUUCGAGUCCCGUACGGAACG [C11A C24U U32A U35C] | 0.566
GUUCCGUUGGAGUAAUGGUAACGCGUCUCUCUCCUAAGGAGAAGACUGGGGGUUCGAGUCCCGUACGGAACG [C11A C30U C49G] | 0.579
GUUCCGUUGGAGUAAUGGUAACGCGUCUCGCUCGUAAGGAGAAGACUGCGGGUUCGAGUCCCGUACGGAACG [C11A C30G C34G] | 0.579
GUUCCGUUGGAGUAAUGGUAACGCGUCUCCUUCCUAAGGACACGACUGCGGGUUCGAGUGCCGUACGGAACG [C11A C31U G41C A43C C60G] | ≤ 0.5
GUUCCGUUGGAGUAAUGGUAACGCGUCUCCAUCCUAAGGAGAACACUGCGGGUUCGAGUCCCGUACGGAACG [C11A C31A G44C] | ≤ 0.5

Variant | yeast fitness
GUUCCGUUGGAGUAAUGGUAACGCGUCUACCUCCAAAGGAGAAGACUGCGGGUUCGAGUCCCGUGCGGAACG [C11A C29A U35A A65G] | ≤ 0.5
GUUCCGUUGGAGUAAUGGUAACGCGUCUCCCUCCUAAGGAGAAGACUGAGGGUUCGAGUCCCGUACGGAACG [C11A C49A] | ≤ 0.5
GUUCCGUUGGAGUAAUGGUAACGCGUCUCCCUCUUAAGGAGAAGACUGCGGGCUCGAGUCCCGUACGGCACG [C11A C34U U53C A69C] | ≤ 0.5
GUUCCGUUGGAGUAAUGGUAACGCGUAUACCUCCUAAGGAGCAGACAGCGGAUUCGAGCCCCGUACGGAACG [C11A C27A C29A A42C U47A G52A U59C] | 0.503
GUUCCGUUGGAGUAAUGGUAACGCGUCUCCCUCCUAAGGAGAAGACUGUGGGUUCGAGUCCCGUACGAAACG [C11A C49U G68A] | ≤ 0.5
GUUCCGUUGGAGUAAUGGUAACGCGUCUCCCUCUUAAGGAGGAGACUGCGGGUUCGAGUCCCGUACGGAACG [C11A C34U A42G] | ≤ 0.5
GUUCCGUUGGAGUAAUGGUAACGCGUCUUCCUUCUAAGGAGAAGACUGCGGGUCCGAGUCCCGUACGGAACG [C11A C29U C33U U54C] | ≤ 0.5
GUUCCGUUGGAGUAAUGGUAACGCGUCUACCUCCUAUGGAGAAGACUGCGGGUUCGAGUCCCGUACGGAACG [C11A C29A A37U] | ≤ 0.5
GUUCCGUUGGAGUAAUGGUAACGCGUCUCCUUCCUACGGAGAAGACUGCGGGUUCGAGUCCCGUAUGGAACG [C11A C31U A37C C66U] | ≤ 0.5
GUUCCGUUGGAGUAAUGGUAACGCGUCUCCCUGCUAAGGAGACGACUGCGGGUUCGAGUCCCGUACGAAACG [C11A C33G A43C G68A] | 0.61
GUUCCGUUGGAGUAAUGGUAACGCGUGUCCAUCCUAAGGAGAAGACUGCGGGUUCGAGUCCCGUACGGAACG [C11A C27G C31A] | 0.543
GUUCCGUUGGAGUAAUGGUAACGCGUCUCCCUCCUAAGGAGAAGACUGCGGGUUCGAGUGCCGUUCGGAACG [C11A C60G A65U] | ≤ 0.5
GUUCCGUUGGAAUAAUGGUAACGCGUCUCCCUCCUAAGGAGAAGACUGCGGGUUCGAGUCCCGUAAGGAACG [C11A G12A C66A] | ≤ 0.5
GUUCCGUUGGAGUAAUAGUAACGCGUCUCCCUUCUAAGGAGAAGACUGCGGGUUCGAGUCCCGUACGGACCG [C11A G17A C33U A70C] | ≤ 0.5
GUUCCGUUGGAGUAAUGGUAACGCGUCUGCCUCCUAAGGAGAAAACUGCGGGUUCCAGUCCAGUACCGAACG [C11A C29G G44A G56C C62A G67C] | ≤ 0.5
GUUCCGUUGGAGUAAUGGUAACGCGUCUCCCUCCUAAGGAGAAGACUGCGGGUUUGAGUCCCAUAGGGAACG [C11A C55U G63A C66G] | ≤ 0.5
GUUCCGUUGGAGUAAUGGUAACGCGUUCCCCUCCUAAGGAGAAGACUGCGGGUUCGCGUCCAGUACGGAACG [C11A C27U U28C A57C C62A] | 0.716
GUUCCGUUGGAGUAAUGGUAACGCGUCUACCUCCUAAGGAGAAGACUGCGGGUUCGAGUCCCGUACGGAACG [C11A C29A] | ≤ 0.5
GUUCCGUUGGAGUAAUGGUAACGCGUCUCCCUUCUAAGGAGAAGACUGCGGGUUCGAGUCCUGUACGGCACG [C11A C33U C62U A69C] | ≤ 0.5
